Converted amounts (≈) assume the structure as drawn.
Experiments:
Format in all cases: functional
[1] = test system: Mycobacterium tuberculosis; assay: Antitubercular activity against Mycobacterium tuberculosis isolate CDCT28 harboring rpoB mutant gene after 7 days by resazurin dye based assay
In short: (§1)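 Resazurin microtiter MIC in 7H9 with 10% ADC. Two-fold dilutions from 1 mg/mL DMSO stocks span 25.0–0.05, 10.0–0.02 or 0.02–0.0004 µg/mL, with 2.5% DMSO final. Inoculum is bead-declumped culture grown in 7H9/10% OADC/0.05% Tween 80, diluted to OD600 0.006. Plates run 7 days at 37 °C, then 0.01% resazurin for 48 h. MIC is the lowest concentration preventing the blue-to-pink change. Three independent tests.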

[2] = test system: Mycobacterium tuberculosis; assay: Antitubercular activity against multidrug-resistant Mycobacterium tuberculosis isolate CDCT16 harboring rpoB/katG/inhA mutant gene after 7 days by resazurin dye based assay; in short: as §1
[3] = test system: Mycobacterium tuberculosis; assay: Antitubercular activity against isoniazid/ethambutol-resistant Mycobacterium tuberculosis isolate CDCT27 harboring katG mutant gene after 7 days by resazurin dye based assay; in short: as §1
[4] = test system: Mycobacterium tuberculosis; assay: Antitubercular activity against multidrug-resistant Mycobacterium tuberculosis isolate CDCT10 harboring rpoB/katG mutant gene after 7 days by resazurin dye based assay; in short: as §1

Structure (SMILES): C[C@H]1CC[C@H](NC(=O)CSc2nc3ccccc3c(=O)[nH]2)CC1
- MIC [1]: 0.12 µM (≈ 0.0398 µg/mL)
- MIC [2]: 0.24 µM (≈ 0.0795 µg/mL)
- MIC [3]: 0.12 µM (≈ 0.0398 µg/mL)
- MIC [4]: 0.12 µM (≈ 0.0398 µg/mL)

Structure (SMILES): O=C(CSc1nc2ccccc2c(=O)[nH]1)NCC1CCCCC1
- MIC [1]: 0.93 µM (≈ 0.308 µg/mL)
- MIC [2]: 0.93 µM (≈ 0.308 µg/mL)
- MIC [3]: 0.48 µM (≈ 0.159 µg/mL)
- MIC [4]: 0.93 µM (≈ 0.308 µg/mL)

Structure (SMILES): CC1CCCC(NC(=O)CSc2nc3ccccc3c(=O)[nH]2)C1 (configuration not stated)
- MIC [1]: 0.93 µM (≈ 0.308 µg/mL)
- MIC [2]: 0.9 µM (≈ 0.298 µg/mL)
- MIC [3]: 0.24 µM (≈ 0.0795 µg/mL)
- MIC [4]: 0.94 µM (≈ 0.312 µg/mL)

Structure (SMILES): CC1CCCCC1NC(=O)CSc1nc2ccccc2c(=O)[nH]1 (configuration not stated)
- MIC [1]: 1.9 µM (≈ 0.63 µg/mL)
- MIC [2]: 3.9 µM (≈ 1.29 µg/mL)
- MIC [3]: 0.96 µM (≈ 0.318 µg/mL)
- MIC [4]: 0.95 µM (≈ 0.315 µg/mL)

Structure (SMILES): O=C(CSc1nc2ccccc2c(=O)[nH]1)NC1CCCCCC1
- MIC [1]: 0.48 µM (≈ 0.159 µg/mL)
- MIC [2]: 0.93 µM (≈ 0.308 µg/mL)
- MIC [3]: 0.24 µM (≈ 0.0795 µg/mL)
- MIC [4]: 0.48 µM (≈ 0.159 µg/mL)

Structure (SMILES): CC1CCC(NC(=O)CSc2nc3ccccc3c(=O)[nH]2)CC1 (configuration not stated)
- MIC [1]: 0.24 µM (≈ 0.0795 µg/mL)
- MIC [2]: 0.48 µM (≈ 0.159 µg/mL)
- MIC [3]: 0.12 µM (≈ 0.0398 µg/mL)
- MIC [4]: 0.24 µM (≈ 0.0795 µg/mL)

Structure (SMILES): O=C(CSc1nc2ccccc2c(=O)[nH]1)NC1CCCCC1
- MIC [1]: 0.5 µM (≈ 0.159 µg/mL)
- MIC [2]: 0.97 µM (≈ 0.308 µg/mL)
- MIC [3]: 0.25 µM (≈ 0.0794 µg/mL)
- MIC [4]: 0.5 µM (≈ 0.159 µg/mL)

Structure (SMILES): NNC(=O)c1ccncc1 [ISONIAZID]
- MIC [1]: 2.84 µM (≈ 0.389 µg/mL)
- MIC [2]: >729.2 µM
- MIC [3]: 182.3 µM (≈ 25 µg/mL)
- MIC [4]: 45.6 µM (≈ 6.25 µg/mL)
